Screens: PubChem, several laboratories
Autophagy HCS: alters autophagy in cells; MEF GFP-LC3 puncta imaging; test concentration mostly 10 µM; calls only at 10 µM (by protocol); 0.98% of 190,000 active;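 active = percentage of spot-positive cells more than 3 SD above its plate mean, without a fluorescence outlier flag or 80% toxicity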;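 also: spot-positive cell cutoff set from DMSO-treated cells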
b-catenin transl: beta-catenin nuclear translocation modulation; 0.3% of 190,000 active; AID 1665; nuclear translocation activity, % at 5 µM; HeLa beta-catenin nuclear translocation, immunofluorescence imaging;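 active = nuclear translocation activity above 50% at 5 µM, with a well cell count of 50 or more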;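 also: per-cell ratio of nuclear to cytoplasmic median beta-catenin stain intensity; plate controls were DMSO negative control for no effect and GSK-3 inhibitor IX positive control for full effect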
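Assay system: human HeLa cells, native beta-catenin; doses: 5 µM primary, 0.02–20 µM confirmation; incubation: compound treatment 24 h, 37°C, 5% CO2; technique: fluorescence imaging of beta-catenin antibody stain plus DAPI; measure: % activation, nuclear-to-cytoplasmic median beta-catenin signal ratio per cell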
Dynein transport: dynein cargo transport inhibition. 3617.4 mouse cells, GR-EGFP nuclear translocation imaging; test concentration mostly 20 µM; stimulated with dexamethasone, 1 µM; stronger effect = lower value. z-score, hits read low. 0.47% of 220,000 active;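 active = plate z-score of nuclear minus cytoplasmic receptor signal below a set negative limit, without overly bright fluorescence or cell loss, cut at about -3.5 in these data, passing the limit was not always enough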;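 also: z-score of nuclear minus cytoplasmic ring GR-EGFP intensity difference per well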
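Buffer or medium: Induction medium lacking tetracycline, stripped serum | Also added: Dexamethasone agonist, 1.0 µM final, for 30 min | Timing: 48 h induction, 1 h compound, 30 min dex at 37 °C | Detection: Formaldehyde fixation, Hoechst nuclear stain, 10x automated fluorescence imaging | Measure: Nuclear versus cytoplasmic GR-EGFP signal, averaged per well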
MT stabilize HCS: microtubule stabilization, imaging screen; HeLa tubulin immunostaining HCS, 24 h; share of cells brighter than vehicle mean+2SD; % tubulin-high responders, % at 10 µM; 0.83% of 200,000 active; AID 2205;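 active = plate Z-score above 3 for both tubulin-high and condensed-nucleus cell shares, with cell loss under 80%, at 10 µM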;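 also: anti alpha tubulin signal scored within the nucleus-defined area of each cell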
Hsp70 activator: Hsp70 transcriptional activation, primary screen | activation, % at 10 µM | 0.04% of 200,000 active | HeLa Hsp70 promoter luciferase reporter, luminescence; scaled: vehicle 0, proteasome-inhibitor control 100%;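 active = activation above the mean across all tested compounds plus 3 SD, cutoff set per campaign, cut at about 5.5% in these data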;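 also: 100% = MG132 at 30 µM as the positive control and 0% = DMSO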
An asterisk follows results filed as active. Sampled rows, rich in hits. Any-hit rate of the full collection: about 2.1%.

Results for COc1ccccc1NC(=O)c1ccc(CSc2ncccn2)cc1 ?
Autophagy HCS: inactive; b-catenin transl: 0; Dynein transport: -0.69; MT stabilize HCS: 3; Hsp70 activator: 0

Results for CCn1ncc(/C=N/NC(=O)c2ccc3c(c2)OCO3)c1C ?
Autophagy HCS: inactive; b-catenin transl: 6; Dynein transport: 0.26; MT stabilize HCS: 36*; Hsp70 activator: 0

What do the screens show for `COC(=O)c1[nH]c2c(c1C)C(=O)CC(c1cccs1)C2` (stereo not drawn)?
Autophagy HCS: active; b-catenin transl: 39; Dynein transport: 2.1; MT stabilize HCS: 16*; Hsp70 activator: 1

How did Cc1ccc(CSc2nc3ccccc3cc2C=O)cc1 do in these assays?
Autophagy HCS: inactive; b-catenin transl: -2; Dynein transport: -0.71; MT stabilize HCS: 21*; Hsp70 activator: 0

Results for O=C1CCC/C(=N\NC(=O)COc2ccc(Cl)cc2)C1 ?
Autophagy HCS: inactive; b-catenin transl: -1; Dynein transport: 0.45; MT stabilize HCS: 3; Hsp70 activator: 0

What do the screens show for `CCOC(=O)/C(=C\c1ccc([N+](=O)[O-])o1)NC(=O)c1ccccc1`?
Autophagy HCS: active; Dynein transport: 3; MT stabilize HCS: 1; Hsp70 activator: -1

What do the screens show for `O=C(NCc1ccc(/C=c2\sc3n(c2=O)CCN=3)o1)C(=O)Nc1ccccc1`?
Autophagy HCS: inactive; b-catenin transl: 3; Dynein transport: -0.13; MT stabilize HCS: 2; Hsp70 activator: 0

Results for O=C(Nc1ccccc1N1CCOCC1)c1cccnc1Cl ?
Autophagy HCS: inactive; b-catenin transl: 0; Dynein transport: 0.79; MT stabilize HCS: 3; Hsp70 activator: 0

Results for CCN1/C(=C/c2ccc3cc(C)ccc3[n+]2CC)Sc2cc(C)ccc21 ?
Autophagy HCS: inconclusive; b-catenin transl: 3; Dynein transport: -2.6; MT stabilize HCS: 4; Hsp70 activator: 0

Results for Cn1c2ccccc2n2c(=O)c(Cl)c(-c3ccccc3)c(C#N)c12 ?
Autophagy HCS: active; b-catenin transl: -1; Dynein transport: 1.2; MT stabilize HCS: 2; Hsp70 activator: 0

Results for COC(=O)/C=c1/s/c(=C(\C#N)C(=O)NCc2ccco2)n(-c2ccc(C)cc2)c1=O ?
Autophagy HCS: active; b-catenin transl: -2; Dynein transport: -0.79; MT stabilize HCS: 2; Hsp70 activator: 0

How did COc1ccc(/C=N/NC(=O)c2cccc([N+](=O)[O-])c2)cc1OC(=O)c1ccc(C)cc1 do in these assays?
Autophagy HCS: inactive; b-catenin transl: 0; Dynein transport: -0.11; MT stabilize HCS: 34; Hsp70 activator: 0

What do the screens show for `CCSCc1nnc(SCC(=O)Nc2nc(C)cs2)n1C`?
Autophagy HCS: inactive; b-catenin transl: 0; Dynein transport: 0.31; MT stabilize HCS: 4; Hsp70 activator: 0

Results for C/C(CC1CC(C)OC1=O)=N\NC(N)=S (stereo not drawn) ?
Autophagy HCS: inactive; b-catenin transl: -1; Dynein transport: 0.49; MT stabilize HCS: 4; Hsp70 activator: 0

What do the screens show for `Cc1c(N=C2N=C(NC(=O)Nc3ccc(Cl)cc3)c3ccccc32)c(=O)n(-c2ccccc2)n1C`?
Autophagy HCS: active; b-catenin transl: 0; Dynein transport: 2.5; MT stabilize HCS: 5; Hsp70 activator: 0

Results for O=C(CCN1CCN(c2ccccc2)CC1)N/N=C/c1ccccc1OC(F)F ?
Autophagy HCS: active; Dynein transport: 0.14; MT stabilize HCS: 5; Hsp70 activator: 0

What do the screens show for `CCC(=O)c1ccc(OCC(O)CN(C)C2CCCCC2)cc1` (stereo not drawn)?
Autophagy HCS: inactive; Dynein transport: -0.079; MT stabilize HCS: 3; Hsp70 activator: 0

Results for Cc1ccc(C(=O)CSc2nc(-c3ccccc3)ccc2C#N)cc1 ?
Autophagy HCS: active; b-catenin transl: -2; Dynein transport: -2.5; MT stabilize HCS: 6; Hsp70 activator: 0

What do the screens show for `COc1ccc(-c2cn3cc(C(F)(F)F)cc(Cl)c3n2)cc1`?
Autophagy HCS: inactive; b-catenin transl: 6; Dynein transport: -0.67; MT stabilize HCS: 16*; Hsp70 activator: 0

How did CC(=O)c1ccc(-n2c(=O)[nH]c(=O)c3c(N)c(C(=O)c4ccc(Cl)cc4)sc32)cc1 do in these assays?
b-catenin transl: -1; Dynein transport: -0.2

How did COC(=O)NC(=S)Nc1ccc(Oc2ccc(Cl)cc2)c(Cl)c1 do in these assays?
Autophagy HCS: inactive; b-catenin transl: 3; Dynein transport: -0.89; MT stabilize HCS: 1; Hsp70 activator: 0

Results for Cc1ccc(S(=O)(=O)N/N=C/c2ccccc2O)cc1[N+](=O)[O-] ?
Autophagy HCS: active; b-catenin transl: -1; Dynein transport: -0.24; MT stabilize HCS: 3; Hsp70 activator: 0

How did N#CC1=C(N)C(C#N)(C#N)[C@H](c2c(F)cccc2F)[C@H]2CC3(CC=C12)OCCO3 do in these assays?
Autophagy HCS: inactive; b-catenin transl: -2; Dynein transport: -1.6; MT stabilize HCS: 26*; Hsp70 activator: 0

How did COc1cccc(N=Nc2c(N)[nH][nH]c2=O)c1 do in these assays?
Autophagy HCS: inactive; b-catenin transl: -2; Dynein transport: -0.52; MT stabilize HCS: 2; Hsp70 activator: 0

What do the screens show for `O=[N+]([O-])c1ccc(CSc2nnc(Cc3ccccc3)n2-c2ccc(F)cc2)cc1`?
Autophagy HCS: active; b-catenin transl: 0; Dynein transport: -0.28; MT stabilize HCS: 1; Hsp70 activator: 0

How did Cc1ccc(S(=O)(=O)CCSc2nc(C)cc(C(F)(F)F)c2C#N)cc1 do in these assays?
Autophagy HCS: active; b-catenin transl: -1; Dynein transport: -1.4; MT stabilize HCS: 3; Hsp70 activator: 0

What do the screens show for `O=C1c2ccccc2NC(c2ccc(O)cc2)N1Cc1ccco1` (stereo not drawn)?
Autophagy HCS: inactive; b-catenin transl: -1; Dynein transport: -0.53; MT stabilize HCS: 2; Hsp70 activator: 0

How did CCCn1cnc2c(cnn2-c2ccc(F)cc2)c1=O do in these assays?
Autophagy HCS: active; b-catenin transl: -1; Dynein transport: -0.029; MT stabilize HCS: 6; Hsp70 activator: 0

Results for COC1CCN(Cc2cn(Cc3ccccc3)nc2-c2cc3ccccc3o2)CC1 ?
Autophagy HCS: active; b-catenin transl: 0; Dynein transport: 0.75; MT stabilize HCS: 3; Hsp70 activator: 0

What do the screens show for `CCOC(=O)c1ccccc1NS(=O)(=O)c1ccc(C)cc1`?
Autophagy HCS: inactive; Dynein transport: -0.43; MT stabilize HCS: 26*; Hsp70 activator: 0

How did CNC(CC(=O)c1ccc([N+](=O)[O-])cc1)C(Cl)(Cl)Cl (stereo not drawn) do in these assays?
Autophagy HCS: inactive; b-catenin transl: -1; Dynein transport: -3.5*; MT stabilize HCS: 6; Hsp70 activator: 0
